Test results as given in ChEMBL document CHEMBL1777791, “Protective effect of ε-viniferin on β-amyloid peptide aggregation investigated by electrospray ionization mass spectrometry” (Bioorg Med Chem, 2011).
The source made the active and inactive calls. The rule behind the calls is not given here.

Columns and labels:
[1] = Inhibition of amyloid beta (1 to 42) fibril formation at 10 uM by UV-visible spectrometry analysis
Summary of the method: (§1)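 Full-length Aβ stock (1 mM) prepared in sterile water at 4 °C by brief vortexing, then sonicated 10 min. Polyphenol stock 1 mg/mL in MeOH. Reaction used 10 mM phosphate buffer, pH 7.2, 50 µM peptide final and polyphenol at 5 or 10 µM final. Fibril formation followed by UV–visible spectrophotometry.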

[2] = Inhibition of amyloid beta (1 to 40) fibril formation at 5 uM by UV-visible spectrometry analysis; summary of the method: as §1
[3] = Inhibition of amyloid beta (1 to 40) fibril formation at 10 uM by UV-visible spectrometry analysis; summary of the method: as §1
[4] = Inhibition of amyloid beta (25 to 35) fibril formation at 10 uM by UV-visible spectrometry analysis
Summary of the method: (§2)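 Aβ(25-35) stock (1 mM) prepared in sterile water at 4 °C by brief vortexing, then sonicated 10 min. Polyphenol stock 1 mg/mL in MeOH. Reaction used 10 mM phosphate buffer, pH 7.2, 100 µM peptide final and polyphenol at 5 or 10 µM final. Fibril formation followed by UV–visible spectrophotometry.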

[5] = Binding affinity to amyloid beta (1 to 40) assessed as non-covalent protein-compound complex formation at 10 uM using 35% methanol by electrospray ionization mass spectrometry analysis
Summary of the method: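 ESI ion-trap MS by direct infusion at 180 µL/h. Aβ(1-40) and compound mixed 1:1 molar (10 µM) in 35% methanol. Spectra recorded over m/z 150–2000 in positive and negative ion modes at normal scan resolution. Non-covalent complex ions identified.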

[6] = test system: PC-12; experiment: Cytotoxicity against rat PC12 cells up to 10 uM after 24 hrs by MTT assay; details: pc-12, 24 h
[7] = Inhibition of amyloid beta (25 to 35) fibril formation by UV-visible spectrometry analysis; summary of the method: as §2
[8] = Inhibition of amyloid beta (1 to 42) fibril formation at 5 uM by UV-visible spectrometry analysis; summary of the method: as §1
[9] = test system: PC-12; experiment: Antiamyloidogenic activity in rat PC12 cells assessed as protection against amyloid beta (1 to 42)-induced cell death at 10 uM after 24 hrs by MTT assay; format: functional
Summary of the method: (§3)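 PC12 cells kept in DMEM-Glutamax with 15% heat-inactivated horse serum, 2.5% FBS and antibiotics at 37 °C, 10% CO2, on poly-D-lysine. Seeded 10,000 cells/well and grown 24 h. Aβ was preincubated with or without compound at 37 °C for 48 h, diluted in medium and added (Aβ final 10 µM). After 24 h, MTT 0.5 mg/ml for 3 h at 37 °C, DMSO solubilisation, A595. Read-out is % of control cells.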

[10] = test system: PC-12; experiment: Antiamyloidogenic activity in rat PC12 cells assessed as protection against amyloid beta (1 to 40)-induced cell death at 10 uM after 24 hrs by MTT assay; format: functional; summary of the method: as §3
[11] = test system: PC-12; experiment: Antiamyloidogenic activity in rat PC12 cells assessed as protection against amyloid beta (25 to 35)-induced cell death at 10 uM after 24 hrs by MTT assay; format: functional; summary of the method: as §3

| SMILES | inhibition [1] [%] | inhibition [2] [%] | inhibition [3] [%] | inhibition [4] [%] | Activity [5] | Activity [6] | IC50 [7] [µM] | inhibition [8] [%] | Activity [9] [%] | Activity [10] [%] | Activity [11] [%] |
| --- | --- | --- | --- | --- | --- | --- | --- | --- | --- | --- | --- |
| Oc1ccc(/C=C/c2cc(O)cc(O)c2)cc1 | 61 | 22 | 52 | 63 |  |  |  |  |  |  |  |
| O=C(O)/C=C/c1ccc(O)cc1 |  |  |  |  | inactive |  |  |  |  |  |  |
| OC[C@H]1O[C@@H](Oc2cc(/C=C/c3ccc(O)cc3)c3c(c2)O[C@H](c2ccc(O)cc2)[C@H]3c2cc(O)cc(O)c2)[C@H](O)[C@@H](O)[C@@H]1O | 89 | 59 | 97 | 93 | Active | Non-toxic | < 1 | 70 | 87 | 79 | 80 |
